Compound activity from PubChem.
Tb MetRS inh: Trypanosoma brucei MetRS inhibition; purified T. brucei MetRS, ATP depletion, Kinase-Glo luminescence; inhibition, % at 11.9 µM; actives 0.4% (n = 360,000);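 active = inhibition above a per-plate cutoff of the control wells' mean inhibition plus 3 SD, cut at about 5.5% in these data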
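System: purified T. brucei MetRS enzyme / Detection: Kinase-Glo luciferase luminescence reporting remaining unconsumed ATP / Medium: HEPES buffer with MgCl2, KCl, DTT, spermine, BSA, pyrophosphatase / Replication: singlicate, one well per compound / Evaluation: percent inhibition relative to median high and low control wells / Schedule: 2 h aminoacylation at 25 °C after 15 min preincubation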
sPLA2-III inh: Inhibits HGIII-sPLA2 liposome hydrolysis, primary screen | Q9NZ20 | QFRET BODIPY PC-A2 liposome hydrolysis, fluorescence | inhibition, % at 12.2 µM | actives 0.56% (n = 370,000) | AID 743126;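 active = inhibition above mean plus 3 SD of compounds lying within the high and low control bounds, cut at about 19% in these data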
PLC-beta3 inh: PLC-beta3 (human) inhibition, primary screen | actives 0.18% (n = 370,000) | AID 720704 | inhibition, % at 12.2 µM | Purified PLC-beta3, fluorogenic substrate, fluorescence; in the data active = inhibition above about 11%
DAGLB inh: diacylglycerol lipase beta (human) inhibition. Q8NCG7. inhibition, % at 5.17 µM. HEK293T DAGLB membrane lysate, EnzChek fluorogenic substrate. actives 0.059% (n = 340,000); in the data active = inhibition above about 34%
PLCg1 inh: blocks human PLC-gamma1 enzyme activity | P19174 | purified PLC-gamma1, fluorogenic substrate, fluorescence | inhibition, % at 12.2 µM | actives 0.84% (n = 370,000)
PLCgamma1 ctr: counter-screen for PLC-beta3 inhibitors: inhibitors of human PLC-gamma1 | shares compounds with PLCg1 inh | purified PLC-gamma1, fluorogenic substrate, fluorescence | inhibition, % at 12.3 µM | actives 3.1% (n = 3,300) | AID 743258
PLCb3 confirm: human PLC-beta3 inhibition, confirmation; actives 1% (n = 3,300); purified PLC-beta3, fluorogenic substrate fluorescence; inhibition, % at 12.3 µM; shares compounds with PLCg1 inh; in the data active = inhibition above about 11%
Large screens that a line does not name were inactive (follow-up assays come after a bar, where shown). Rows were chosen to be rich in hits. Some 1.9% of all compounds tested hit in one or more screens of this group. Rule as the data show it, unless noted: active = inhibition above about 9.5%; inactive = the rest.

CN1CCN(S(=O)(=O)c2cccc(C(=O)Oc3ccc(Br)cc3F)c2)CC1	PLCg1 inh 10.6 | PLCgamma1 ctr inactive | PLCb3 confirm inactive
O=C(c1cc(COc2ccc(-n3cncn3)cc2)on1)N1CCCC1	PLCg1 inh 13.8 | PLCgamma1 ctr inactive | PLCb3 confirm inactive
COC(=O)c1sc2nc3c(cc2c1N)COC(C)(C)C3	none
COc1ccc(C(=O)NNC(=S)NC(=O)c2cccc([N+](=O)[O-])c2)cc1	none
Nn1c(SCC(=O)N2c3ccccc3Sc3ccc(Cl)cc32)nnc1-c1n[nH]c2c1CCC2	none (no result: Tb MetRS inh, DAGLB inh)
CN(C)c1cccc2c(S(=O)(=O)NCC3CCN(C(=O)C(=O)c4cccs4)CC3)cccc12	none (no result: Tb MetRS inh, DAGLB inh)
CCCn1c(N)c(N(CCOC)C(=O)c2ccc([N+](=O)[O-])c(C)c2)c(=O)[nH]c1=O	PLCg1 inh 9.6 | PLCgamma1 ctr inactive | PLCb3 confirm inactive
Cc1onc(-c2ccccc2)c1NC(=O)N(CCC#N)Cc1cccs1	PLCg1 inh 10.0 | PLCgamma1 ctr inactive | PLCb3 confirm inactive
CCOc1ccc2[nH]c(=O)c(CN(CCCN3CCOCC3)C(=O)Nc3ccc(F)cc3)cc2c1	none
CCOc1ccc(CCNC(=O)C2CCCN(S(=O)(=O)N3CCCCC3)C2)cc1OCC (stereo not given)	none (no result: DAGLB inh)
O=C(CN1C(=O)NC(c2ccccc2)(c2ccccc2)C1=O)N1CCCCC1	none
COc1ccc(NC(=O)CSc2nnc(-c3ccccc3Cl)n2Cc2ccco2)c(OC)c1	none
CC(C)CN1C(=O)NC(NC(=O)c2cccnc2)(C(F)(F)F)C1=O (stereo not given)	PLCg1 inh 10.8 | PLCgamma1 ctr inactive | PLCb3 confirm inactive
CCOC(=O)CSc1nnc(Cn2c(=O)sc3ccccc32)n1-c1ccccc1C	PLC-beta3 inh 10.8 | PLCgamma1 ctr 9.5 | PLCb3 confirm inactive
CC12CCC(C(=O)Nc3ccccc3-n3cccc3)(CC1=O)C2(C)C (stereo not given)	none
CCOP(=O)(OCC)C(NC(=O)Nc1ccccc1)C(N)=O (stereo not given)	PLC-beta3 inh 11.1 | PLCgamma1 ctr inactive | PLCb3 confirm inactive
Cc1ccc(Cn2nnc3c(=O)[nH]c(C4CCN(S(=O)(=O)c5cc(C)ccc5C)CC4)nc32)cc1	PLCg1 inh 12 | PLCgamma1 ctr inactive | PLCb3 confirm inactive
Cn1c(CSCc2ccccc2Cl)nnc1SCC(=O)Nc1nccs1	PLCg1 inh 14.7 | PLCgamma1 ctr inactive | PLCb3 confirm inactive
CC(=O)Nc1cccc(CP(=O)(c2ccccc2)c2ccccc2)c1	PLCg1 inh 13.3 | PLCgamma1 ctr inactive | PLCb3 confirm inactive
CCCCC(=O)Nc1cc(NC(=O)CCCC)cc(C(=O)O)c1	PLCg1 inh 15.1 | PLCgamma1 ctr inactive | PLCb3 confirm inactive
CCOC(=O)Cc1nnc(NC(=O)CCc2ccccc2)s1	PLCg1 inh 11 | PLCgamma1 ctr inactive | PLCb3 confirm inactive
O=C(O)Cc1ccc(N=Nc2c(O)c(C(=O)O)cc3ccccc23)cc1	none
CC(=O)Nc1ccc(NC(=O)CSc2nc(N)c(NC(=O)c3ccco3)c(=O)[nH]2)cc1	PLCg1 inh 11.6 | PLCgamma1 ctr inactive | PLCb3 confirm inactive
NC(=O)NC(=O)CSc1cccc(C(F)(F)F)c1	PLCg1 inh 9.5 | PLCgamma1 ctr inactive | PLCb3 confirm inactive
